Assay results taken from ChEMBL document CHEMBL1125056, “Heterosubstituted anthracene-9,10-dione analogues. The synthesis and antitumor evaluation of 5,8-bis[(aminoalkyl)amino]naphtho[2,3-b] thiophene-4,9-diones” (1990).
≈ marks a conversion by molar mass, not a printed value. One block for each compound: values may come before it.

Columns and labels:
L1210 [1] = test: T/C in % was determined against L1210 murine leukemia cells at a dose of 25 x3 mg/kg; 60 - day survivors =0/6; assay type: functional, Mus musculus
P388 leukemia (mouse) [2] = test: T/C in % was determined against P388 murine leukemia cells at a dose of 50 x2 mg/kg; 60 - day survivors =0/6
P388 leukemia (mouse) [3] = test: T/C in % was determined against P388 murine leukemia cells at a dose of 25 x2 mg/kg; 60 - day survivors =0/6
L1210 [4] = test: T/C in % was determined against L1210 murine leukemia cells at a dose of 50 x3 mg/kg; 60 - day survivors =0/6; assay type: functional, Mus musculus
L1210 [5] = test: Compound was tested for the concentration required to inhibit L1210 murine leukemia cell growth by 50% of control; assay type: functional; conditions: Mus musculus, read-out: ID50 (the source's name)
Method in brief: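 L1210 cells grown in suspension in McCoy's 5A with 10% horse serum, glutamine, penicillin and streptomycin at 37 °C in 10% CO2. Drug was added from DMSO to 5 × 10^4 cells/mL at final 0.01, 0.1 and 10 μg/mL. After 72 h continuous exposure, cells were counted on a Coulter counter.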

P388 leukemia (mouse) [6] = test: T/C in % was determined against P388 murine leukemia cells at a dose of 100 x1 mg/kg; Toxic
L1210 [7] = test: T/C in % was determined against L1210 murine leukemia cells at a dose of 12.5x2 mg/kg; 60 - day survivors =0/6; assay type: functional, Mus musculus
L1210 [8] = test: T/C in % was determined against L1210 murine leukemia cells at a dose of 12.5 x3 mg/kg; assay type: functional, Mus musculus
L1210 [9] = test: T/C in % was determined against L1210 murine leukemia cells at a dose of 25 x3 mg/kg; 60 - day survivors =1/6; assay type: functional, Mus musculus
L1210 [10] = test: T/C in % was determined against L1210 murine leukemia cells at a dose of 50 x3 mg/kg
L1210 [11] = test: T/C in % was determined against L1210 murine leukemia cells at a dose of 6.25 x3 mg/kg; 60 - day survivors =1/6; assay type: functional, Mus musculus
L1210 [12] = test: T/C in % was determined against L1210 murine leukemia cells at a dose of 25x3 mg/kg; 60 - day survivors =3/6; assay type: functional, Mus musculus
L1210 [13] = test: T/C in % was determined against L1210 murine leukemia cells at a dose of 12.5 x2 mg/kg; 60 - day survivors =1/6; assay type: functional, Mus musculus
L1210 [14] = test: T/C in % was determined against L1210 murine leukemia cells at a dose of 8 x3 mg/kg; 60 - day survivors =1/6; assay type: functional, Mus musculus
L1210 [15] = test: T/C in % was determined against L1210 murine leukemia cells at a dose of 4 x3 mg/kg 60 - day survivors =3/6; assay type: functional, Mus musculus

Structure (SMILES): CN(C)CCNc1ccc(NCCN(C)C)c2c1C(=O)c1ccsc1C2=O
T/C (L1210 [1]): 107%
T/C (P388 leukemia (mouse) [2]): 128%
T/C (P388 leukemia (mouse) [3]): 108%
T/C (L1210 [4]): 109%
IC50 (L1210 [5]): 0.038 µg/mL (≈ 0.0983 µM)
T/C (P388 leukemia (mouse) [6]): Toxic

Structure (SMILES): O=C1c2ccsc2C(=O)c2c(NCCN3CC3)ccc(NCCN3CC3)c21
T/C (P388 leukemia (mouse) [2]): 114%
T/C (P388 leukemia (mouse) [3]): 112%
IC50 (L1210 [5]): 0.0035 µg/mL (≈ 0.00915 µM)
T/C (L1210 [7]): 104%

Structure (SMILES): O=C1c2ccsc2C(=O)c2c(NCCBr)ccc(NCCBr)c21
IC50 (L1210 [5]): 5.2 µg/mL (≈ 11.3 µM)

Structure (SMILES): O=C1c2ccccc2C(=O)c2c(NCCNCCO)ccc(NCCNCCO)c21 [AMETANTRONE]
T/C (L1210 [8]): 177%
T/C (L1210 [9]): 203%
T/C (L1210 [10]): 146%

Structure (SMILES): O=C1c2ccsc2C(=O)c2c(NCCNCCO)ccc(NCCNCCO)c21
T/C (L1210 [11]): 403%
T/C (L1210 [12]): 333%
IC50 (L1210 [5]): 0.064 µg/mL (≈ 0.153 µM)

IC50 (L1210 [5]): > 10 µg/mL
Structure (SMILES): O=C1c2ccsc2C(=O)c2c(NCCO)ccc(NCCO)c21

Structure (SMILES): NCCNc1ccc(NCCN)c2c1C(=O)c1ccsc1C2=O
T/C (L1210 [13]): 386%
T/C (L1210 [14]): 400%
T/C (L1210 [15]): 325%
IC50 (L1210 [5]): 0.026 µg/mL (≈ 0.0787 µM)
